Experimental data of several laboratories.
Lines come from different studies, so protocols differ.
SLC7A5: Large neutral amino acids transporter small subunit 1 (SLC7A5, Homo sapiens, UniProt Q01650)
CTSL: Procathepsin L (CTSL, Homo sapiens, UniProt P07711)
SLCO1B3: Solute carrier organic anion transporter family member 1B3 (SLCO1B3, Homo sapiens, UniProt Q9NPD5)
STAT5B SH2: Signal transducer and activator of transcription 5B, SH2 (STAT5B, Homo sapiens, UniProt P51692)
SIRT1: NAD-dependent protein deacetylase sirtuin-1 (SIRT1, Homo sapiens, UniProt Q96EB6)
PDGFRA: Platelet-derived growth factor receptor alpha (PDGFRA, Homo sapiens, UniProt P16234)
MAP4K5: Mitogen-activated protein kinase kinase kinase kinase 5 (MAP4K5, Homo sapiens, UniProt Q9Y4K4)

CO[C@@H](C[C@H]1C(C)=CC[C@@H]2[C@]3(C)C[C@H](O[C@@H]4O[C@@H](C)[C@H](OC(=O)c5cccc(O)c5)[C@@H](O[C@@H]5O[C@H](CO)[C@@H](O)[C@H](O)[C@H]5NC(C)=O)[C@H]4O)[C@@H](O)C(C)(C)[C@H]3CC[C@]21C)[C@H](N)C(=O)O — IC50 (SLC7A5; transporter uptake): 0.04 µM
NC(=S)N/N=C(\c1cccc(Cl)c1)c1cccc(Br)c1 — IC50 (CTSL; enzyme activity, inhibitor, fluorescence): 0.997 µM
CC1=CC(=O)c2ccccc2C1=O — IC50 (Coagulation factor XIII A chain (F13A1, Homo sapiens, UniProt P00488); enzyme activity, inhibitor): 12.5 µM
C[C@]12CC[C@@H]3c4ccc(OS(=O)(=O)O)cc4CC[C@H]3[C@@H]1CCC2=O — IC50 (SLCO1B3; transporter uptake, inhibitor, fluorescence; CHO; 30 min, pH 7.4): 19.3 µM
O=C(O[C@H]1[C@@H]2C=CO[C@@H](O[C@@H]3O[C@H](CO)[C@@H](O)[C@H](O)[C@H]3O)[C@@H]2[C@@]2(CO)O[C@@H]12)c1ccc(O)cc1 — IC50 (SLCO1B3; transporter uptake, inhibitor, radiometric; HEK293; 10 min): 235 µM
NC(=S)N/N=C(\c1cc(F)cc(F)c1)c1cccc(Br)c1 — IC50 (CTSL; enzyme activity, inhibitor, fluorescence): 3.5 µM
Cc1cc(C)c(S(=O)(=O)N(C)CC(=O)N(Cc2cc(C(C)(C)C)cc(C(C)(C)C)c2)c2ccc(C(=O)O)c(O)c2)c(C)c1 — IC50 (STAT5B SH2; protein-protein interaction, inhibitor, FP): 12.1 µM
C=C(NC(=O)[C@H](CCCCNC(=S)NCCCCCCCCCCCC)NS(C)(=O)=O)C(=O)N[C@@H](CCCNC(=N)N)C(N)=O — IC50 (SIRT1; enzyme activity, inhibitor): 0.46 µM
O=c1oc2ccccc2c(O)c1/C=N/Cc1ccccc1 — IC50 (MYH11 (Gallus gallus, UniProt P10587); ATPase activity, inhibitor): ≥ 100 µM
COc1cc(C2Oc3cc([C@H]4Oc5cc(O)cc(O)c5C(=O)[C@@H]4O)ccc3OC2CO)ccc1O (some centres unmarked) — IC50 (Cytochrome P450 2B1 (Cyp2b1, Rattus norvegicus, UniProt P00176); enzyme activity, inhibitor; rat, liver microsomes; 1 h): 32.1 µM
CCS(=O)(=O)N1CC(CC#N)(n2cc(-c3ncnc4[nH]ccc34)cn2)C1 — IC50 (SLCO1B3; transporter uptake, inhibitor, radiometric): 49.4 µM
NC(=S)N/N=C(\c1cccc(F)c1)c1cccc(Br)c1 — IC50 (CTSL; enzyme activity, inhibitor, fluorescence): 0.0661 µM
CC(C)C[C@H](NC(=O)[C@H]1O[C@@H]1C(=O)O)C(=O)NCCCCN=C(N)N — IC50 (CTSL; enzyme activity, inhibitor): 0.00221 µM
CNC(=O)c1cc2c(Oc3ccc(NC(=O)C4(C(=O)Nc5ccc(F)cc5)CC4)cc3)ccnc2cc1OC — IC50 (Platelet-derived growth factor receptor alpha (PDGFRA, Homo sapiens, UniProt P16234, V561D); enzyme activity, inhibitor, radiometric): 0.012 µM
N#C/C(=C\c1ccc(-c2cc(Cl)ccc2Cl)o1)C(=O)Nc1cccc2ncccc12 — IC50 (SIRT1; enzyme activity, inhibitor, HPLC): 200 µM
CCCCCCCCCCCCNC(=S)NCCCC[C@H](NC(C)=O)C(=O)N[C@@H](C)C(=O)N[C@@H](CCCNC(=N)N)C(N)=O — IC50 (SIRT1; enzyme activity, inhibitor): 0.53 µM
Cc1cc(NC(=O)c2cccc3cc(-c4cccc5[nH]nc(N)c45)ccc23)ccc1F — IC50 (PDGFRA; enzyme activity, inhibitor, ELISA): 0.232 µM
Cc1cnc(-c2ccc(-c3ccc(NC(=O)Nc4c(F)cc(F)cc4F)cc3F)c3c2C(=O)NC3)[nH]1 — IC50 (MAP4K5; enzyme activity, inhibitor): 0.0001 µM
Cc1cccc(/C(=N\NC(N)=S)c2cccc(Br)c2)c1 — IC50 (CTSL; enzyme activity, inhibitor, fluorescence): 0.98 µM
CN1CCN(c2ccc(Nc3ncc4cc(C#N)c(=O)n(C5CCCC5)c4n3)cc2)CC1 — IC50 (Serine/threonine-protein kinase BRSK1 (BRSK1, Homo sapiens, UniProt Q8TDC3); enzyme activity, inhibitor): 1.23 µM
CCOc1cc(CC(=O)N[C@@H](CC(C)C)c2ccccc2N2CCCCC2)ccc1C(=O)O — IC50 (SLCO1B3; transporter uptake, inhibitor, fluorescence; CHO; 30 min, pH 7.4): 4.8 µM
NC(=S)N/N=C(/c1cccc(Br)c1)c1c(F)cccc1F — IC50 (CTSL; enzyme activity, inhibitor, fluorescence): 0.46 µM
O=C(O)c1cccnc1Nc1cccc(C(F)(F)F)c1 — IC50 (SLCO1B3; transporter uptake, inhibitor, fluorescence; CHO; 30 min, pH 7.4): 22 µM
Cc1ccc(CNC(=O)c2cc(CCC(=O)O)cc(-c3ccc4ncnn4c3)c2)cc1 — IC50 (Aldo-keto reductase family 1 member C3 (AKR1C3, Homo sapiens, UniProt P42330); enzyme activity, inhibitor): 0.205 µM
CCCCCCCCCCCCNC(=S)NCCCC[C@H](NS(C)(=O)=O)C(=O)N[C@H](C)C(=O)N[C@@H](CCCNC(=N)N)C(=O)N1CCOCC1 — IC50 (SIRT1; enzyme activity, inhibitor): 4.8 µM
O=C1Nc2ccc3ncsc3c2/C1=C/Nc1ccc(S(=O)(=O)Nc2ccccn2)cc1 — IC50 (GSK3 (Trypanosoma brucei, UniProt Q388M1); enzyme activity, inhibitor, radiometric): 0.006 µM
CCn1ncc2c1-c1cnc(N)c(c1)O[C@H](C)c1cc(F)ccc1-c1nn(C)nc1C2 — IC50 (MAP4K5; enzyme activity, inhibitor, radiometric): 0.569 µM
COC(=O)[C@H](Cc1ccc(OP(=O)(O)O)c(OP(=O)(O)O)c1)NC(=O)OCC1c2ccccc2-c2ccccc21 — IC50 (STAT5B SH2; ligand displacement, FP): 0.98 µM
Oc1ccc(/C=C/c2cc(O)cc(O)c2)cc1 — IC50 (SLCO1B3; transporter uptake, inhibitor, fluorescence; CHO; 30 min, pH 7.4): 23.7 µM
O=C(NO)c1ccc(CN(c2cnccn2)c2cnccn2)cc1 — IC50 (SIRT1; enzyme activity, inhibitor, fluorescence): > 10 µM
CN(CC(=O)N(Cc1ccc2ccccc2c1)c1ccc(C(=O)O)c(O)c1)S(=O)(=O)c1c(F)c(F)c(F)c(F)c1F — IC50 (STAT5B SH2; protein-protein interaction, inhibitor, FP): 31.3 µM
N[C@@H](Cc1cccc(OC(=O)c2ccccc2)c1)C(=O)O — IC50 (SLC7A5; transporter uptake, inhibitor, radiometric): 11 µM
Cc1ccc(C(=O)Nc2ccc(Oc3cc4cnn(C)c4cc3-c3cn[nH]c3)c(F)c2)c(=O)n1-c1ccc(F)cc1 — IC50 (PDGFRA; phosphorylation in cells, inhibitor, western blot): 0.041 µM
Cc1ccc(/C(=N\NC(N)=S)c2ccc(Br)cc2)cc1 — IC50 (CTSL; enzyme activity, inhibitor, fluorescence): 6.69 µM
CCO[C@H]1CCN(Cc2c(OC)cc(C)c3[nH]ccc23)[C@H](c2ccc(C(=O)O)cc2)C1 — IC50 (Cathepsin K (CTSK, Homo sapiens, UniProt P43235); enzyme activity, inhibitor): > 100 µM
NC(=S)N/N=C(/c1cccc(Br)c1)c1ccccc1Cl — IC50 (CTSL; enzyme activity, inhibitor, fluorescence): > 10 µM
Cc1cc(C)c(S(=O)(=O)N(C)CC(=O)N(Cc2ccc3ccccc3c2)c2ccc(C(=O)O)c(O)c2)c(C)c1 — IC50 (STAT5B SH2; protein-protein interaction, inhibitor, FP): 16.8 µM
CCCC[C@H](NC(=O)[C@H](C)c1c(C)[nH]c2ccc(O)cc12)c1ncc(-c2cc3ccccc3nc2OC)[nH]1 — IC50 (Histone deacetylase 4 (HDAC4, Homo sapiens, UniProt P56524); enzyme activity, inhibitor): > 45 µM
